Assay results reported in ChEMBL document CHEMBL5724801, “EUbOPEN Chemogenomics Library - Multiplex” (2024).
“And” between values parts separate entries of the source, which are not always exact repeats. Equal entries are not always repeated.

Tested on: U2OS
Assay: Multiplex assay against U2OS
Assay type: toxicity, cell-based
Details: human
Summary of the method: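 Values for tubulin, mitochondrial-mass and membrane-permeability phenotypes are per cents of cells with healthy nuclei. These cells were identified by CellPathfinder machine-learning gating of live cells that had been stained at seeding with Hoechst33342, BioTracker Green Microtubule Cytoskeleton Dye, MitoTracker Red and Annexin V Alexa Fluor 680 and imaged on a CQ1 microscope at 37°C and 5% CO2 after compound addition. The gating first set Hoechst high-intensity objects apart from normal cells, then split normal cells into healthy, pyknosed or fragmented nuclei, and pyknosed cells into mitotic or apoptotic.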

[1] = 12 h, 1 µM, compound concentration 1 uM
[2] = 12 h, 10 µM, compound concentration 10 uM
[3] = 24 h, 1 µM, compound concentration 1 uM
[4] = 24 h, 10 µM, compound concentration 10 uM
[5] = 48 h, 1 µM, compound concentration 1 uM
[6] = 48 h, 10 µM, compound concentration 10 uM

## CSCC[C@H](NC=O)C(=O)N[C@@H](CC(C)C)C(=O)N[C@@H](Cc1ccccc1)C(=O)O
[1]
  Population Apoptotic (%): 73% and 100%
  Population Fragmented Nuclei (%): 29% and 17%
  Population Healthy Nuclei (%): 75%
  Population Mitochondria Different-Phenotype (%): 4% and 3%
  Total Cell Count: 254 and 135
[2]
  Population Apoptotic (%): 69% and 90%
  Population Fragmented Nuclei (%): 23% and 16%
  Population Healthy Nuclei (%): 70% and 74%
  Population Membrane Permeable-Phenotype (%): 4%
  Population Mitochondria Different-Phenotype (%): 1% and 2%
  Population Mitotic Cells (%): 30%
  Total Cell Count: 202 and 123
[3]
  Population Apoptotic (%): 91% and 90%
  Population Fragmented Nuclei (%): 24% and 17%
  Population Healthy Nuclei (%): 75%
  Population Mitochondria Different-Phenotype (%): 3% and 0%
  Population Mitotic Cells (%): 8%
  Total Cell Count: 288 and 147
[4]
  Population Apoptotic (%): 76% and 100%
  Population Fragmented Nuclei (%): 23% and 19%
  Population Healthy Nuclei (%): 68% and 70%
  Population Membrane Permeable-Phenotype (%): 8%
  Population Mitochondria Different-Phenotype (%): 1% and 2%
  Population Mitotic Cells (%): 23% and 0%
  Total Cell Count: 247 and 147
[5]
  Population Fragmented Nuclei (%): 16% and 18%
  Population Healthy Nuclei (%): 75% and 68%
  Population Membrane Permeable-Phenotype (%): 4%
  Population Mitochondria Different-Phenotype (%): 3% and 1%
  Total Cell Count: 411 and 202
[6]
  Population Apoptotic (%): 90% and 100%
  Population Fragmented Nuclei (%): 20% and 53%
  Population Healthy Nuclei (%): 70% and 25%
  Population Mitotic Cells (%): 9% and 0%
